This is a sample that favours compounds with a hit; in the whole collection about 4.9% have one here.
APP 5'UTR act: activators of APP 5'UTR luciferase reporter, primary screen, SH-SY5Y cells; actives 1% (n = 190,000); SH-SY5Y APP 5'UTR luciferase reporter, luminescence; zero percent = DMSO vehicle wells; activation, % at 2 µM; AID 1276, 2008;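 active = activation above a set limit, based on mean plus 3 SD of controls, cut at about 140% in these data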
STAT3 activator: IL-6 driven STAT3 reporter potentiators, primary screen, U3A cells, luciferase, luminescence, MLSCN library. IL-6 STAT3-luciferase reporter; 100% = signal with IL-6 EC80 alone. actives 0.91% (n = 190,000). activation (% of control), % at 5.6 µM;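 active = activation above the screen-wide mean of compound activation plus 3 SD, cut at about 130% in these data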;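 also: 0% = background luminescence of wells with medium and substrate only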
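Material: human U3A cells carrying STAT3-luciferase construct. Measured by: reporter luminescence signal. Timing: compound 1 h, then IL-6 6 h at 37 °C.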
STAT3 inh: IL-6 driven STAT3 reporter inhibitors, primary screen, U3A cells, luciferase, luminescence, MLSCN library; IL-6 STAT3-luciferase reporter; host cell line lacks STAT1; AID 862, 2007; actives 0.89% (n = 190,000); inhibition, % at 5.5 µM;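 active = inhibition above the mean inhibition across all screened compounds plus 3 SD, cut at about 44% in these data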;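 also: 0% = DMSO only wells and 100% = 100 µM nifuroxazide control wells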
NF-kB neuron act: activators of NF-kB expression in neurons, primary screen, cell-based, HTS. human neuronal cells, NF-kB reporter expression; stronger effect = higher value. fold change at 12.5 µM. actives 1.6% (n = 190,000). AID 1239, 2008; in the data active = fold change above about 3.3
STAT1 activator: STAT1 signaling activators, primary screen, cell-based, HTS, luciferase reporter; NIH 3T3 STAT1-luciferase reporter, IFN-gamma, luminescence; 100% = IFN-gamma alone, no compound; actives 2.6% (n = 200,000); activation (% of control), % at 5.5 µM;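 active = activation above the screen-wide mean activation plus 3 SD, cut at about 130% in these data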;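 also: raw ratio to IFN-gamma control signal so 100% means no change and 0% no light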
STAT1 blocker: STAT1 signaling inhibitors, primary screen, cell-based, HTS, luciferase reporter; inhibition, % at 5.5 µM; AID 920, 2007; NIH 3T3 STAT1-luciferase reporter, IFN-gamma, luminescence; actives 0.35% (n = 200,000);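 active = inhibition above a set limit, the mean inhibition across all tested compounds plus 3 SD, cut at about 34% in these data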;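 also: 0% = IFN-gamma with DMSO and 100% = IFN-gamma with 300 µM nifuroxazide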
An asterisk follows results filed as active; x = no result shown.

SMILES | APP 5'UTR act | STAT3 activator | STAT3 inh | NF-kB neuron act | STAT1 activator | STAT1 blocker
CC1c2nc3ccccc3n2C(CC(=O)NC2CC2)C(=O)N1Cc1ccccc1 (stereo not drawn) | 3 | 107 | -6 | 1.3 | 99 | -1
Fc1ccccc1-c1nc(-c2ccccc2)no1 | 157* | 76 | 31 | 6.5* | 130* | -33
CC1CC1C(=O)Nc1cc(S(=O)(=O)N2CCOCC2)ccc1N1CCCC1 (stereo not drawn) | 38 | 100 | 5 | 1.3 | 94 | 6
Cc1nnc2ccc(-c3ccc(NC(=O)c4ccco4)cc3)nn12 | 8 | 79 | 30 | 0.92 | 97 | 3
N/C(=N\OCc1ccc([N+](=O)[O-])cc1)c1ccccn1 | 34 | 12 | 110* | 1.6 | 16 | 90*
COC(=O)c1ccc(OS(=O)(=O)N(C)C)cc1 | 27 | 115 | -10 | 1 | 130* | -34
Cc1ccc(C2=N/C(=C\N3CCCCC3)C(=O)O2)cc1 | 100 | 100 | 8 | 3.3 | 142* | -45
CCN(CC)c1ccc(NC(=S)NC(=O)c2cccs2)cc1 | 97 | 93 | 10 | 1.9 | 134* | -40
O=C(O)CSc1cccc[n+]1[O-] | -2 | 102 | -2 | 1 | 97 | 4
COC(=O)C1=C(C)OC(N)=C(C#N)C1c1cc2cc(C)ccc2nc1Cl (stereo not drawn) | -2 | 97 | 8 | 1.3 | 94 | 5
CCCC1=Nc2cc(C(=O)NCCCOC(C)C)ccc2Sc2ccccc21 | -2 | 98 | 8 | 1.1 | 91 | 10
c1ccc2sc(NC3=NCN(CCN4CCOCC4)CN3)nc2c1 | 4 | 91 | 13 | 0.97 | 96 | 2
Cc1cc(/C=C(\C#N)C(=O)NC2CC2)c(C)[nH]1 | 39 | 132 | -38 | 2.3 | 145* | -51
CSc1nnc(C)c(=O)n1COC(=O)c1ccc(S(=O)(=O)N2CCCC2)cc1 | 4 | 107 | -2 | 1.1 | 100 | 0
O=C(Nc1nc2ccc(C(=O)N3CCCCC3)cc2s1)C1CCCCC1 | -26 | 106 | -4 | 1.2 | 104 | -7
CCOC(=O)c1c(C)[nH]c(C(=O)Nc2ccc3c(c2)OCO3)c1C | 164* | 96 | 10 | 7.8* | 141* | -45
O=C(NCCCN1CCOCC1)c1ccc(Cl)s1 | 3 | 100 | 6 | 1.2 | 103 | -3
Cc1ccc(C(=O)Nc2ccc3c(c2)OCO3)cc1 | 142* | 72 | 32 | 4.9* | 82 | 20
CCN(CC)c1ccc(/C=N/Nc2nc3ccccc3[nH]2)cc1 | -12 | 125 | -26 | 0.26 | 172* | -81
CCOC(=O)Cn1nc(C)cc1NC(=O)c1cccnc1 | -12 | 90 | 20 | 1.2 | 91 | 8
CCc1nc(NC(=O)NS(=O)(=O)c2ccccc2C(=O)OC)nc(OC)n1 | 14 | 102 | 2 | 1 | 110 | -13
COc1ccc(N=CC2=C(O)CC(C)(C)CC2=O)cc1 | 9 | 95 | 8 | 1.1 | 133* | -36
CCN(CC)c1ccc(/C=N/N2CCOCC2)cc1 | 48 | 124 | -18 | 3.2 | 139* | -44
Cn1c(SCc2ccccc2Cl)nc2ccccc21 | 114 | 101 | -1 | 1.1 | 141* | -45
CC(C)c1ccc2c(c1)C(c1ccc(N3CCOCC3)cc1)=NNC(c1cccs1)=N2 | 18 | 102 | 5 | 1.5 | 109 | -10
Cc1ccccc1C(=O)Nc1ccc(Br)cn1 | 111 | 96 | 15 | 3.8* | 134* | -37

Assay outcomes: PubChem BioAssay, several laboratories
